Test results taken from ChEMBL document CHEMBL1275461, “Early bactericidal activity and pharmacokinetics of the diarylquinoline TMC207 in treatment of pulmonary tuberculosis” (Antimicrob Agents Chemother, 2008).

Columns and labels:
Homo sapiens [1] = assay: Toxicity in pulmonary tuberculosis patient assessed as hemoptysis at 300 mg/kg, po once daily; type: organism-based; design: dose 300 mg/kg, route oral; details: in vivo
Homo sapiens [2] = assay: Cardiotoxicity in pulmonary tuberculosis patient assessed as increase in QT interval at 300 mg/kg, po once daily for 7 days; type: toxicity, organism-based; design: dose 300 mg/kg, route oral; details: in vivo, 168 h
[3] = system: Mycobacterium tuberculosis; assay: Bactericidal activity against Mycobacterium tuberculosis in pulmonary tuberculosis patient assessed as reduction in sputum bacterial count at 300 […], po once daily measured after 1 day; type: functional
Procedure, shortened: (§1)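 Hospitalized treatment-naïve smear-positive patients took oral doses once daily, observed, after breakfast. Sputum was pooled over 16 h overnight at baseline, after each of the 7 dosing days, and on the night after the first standard-therapy dose. Sputum was stirred, digested with dithiothreitol for 20 min at room temperature, and diluted 10-fold. Dilutions were plated in quadruplicate on selective 7H11 agar and counted after 3-4 weeks at 37°C at 20-200 colonies. The read-out was change in log10 CFU/ml from baseline, with a count of 0 set to log 0.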

[4] = system: Mycobacterium tuberculosis; assay: Bactericidal activity against Mycobacterium tuberculosis in pulmonary tuberculosis patient assessed as reduction in sputum bacterial count at 300 […], po once daily measured after 2 days; type: functional; procedure, shortened: as §1
[5] = system: Mycobacterium tuberculosis; assay: Bactericidal activity against Mycobacterium tuberculosis in pulmonary tuberculosis patient assessed as reduction in sputum bacterial count at 300 […], po once daily measured after 3 days; type: functional; procedure, shortened: as §1
[6] = system: Mycobacterium tuberculosis; assay: Bactericidal activity against Mycobacterium tuberculosis in pulmonary tuberculosis patient assessed as reduction in sputum bacterial count at 300 mg/kg, po once daily measured after 4 days; type: functional; procedure, shortened: as §1
[7] = system: Mycobacterium tuberculosis; assay: Bactericidal activity against Mycobacterium tuberculosis in pulmonary tuberculosis patient assessed as reduction in sputum bacterial count at 300 mg/kg, po once daily measured after 5 days; type: functional; procedure, shortened: as §1
[8] = system: Mycobacterium tuberculosis; assay: Bactericidal activity against Mycobacterium tuberculosis in pulmonary tuberculosis patient assessed as reduction in sputum bacterial count at 300 mg/kg, po once daily measured after 6 days; type: functional; procedure, shortened: as §1
[9] = system: Mycobacterium tuberculosis; assay: Bactericidal activity against Mycobacterium tuberculosis in pulmonary tuberculosis patient assessed as reduction in sputum bacterial count at 300 mg/kg, po once daily measured after 7 days; type: functional; procedure, shortened: as §1
[10] = system: Mycobacterium tuberculosis; assay: Bactericidal activity against Mycobacterium tuberculosis in pulmonary tuberculosis patient assessed as reduction in sputum bacterial count at 300 mg/kg, po once daily measured on day 8 after starting standard TB therapy; type: functional; procedure, shortened: as §1
Homo sapiens [11] = assay: Cardiotoxicity in pulmonary tuberculosis patient assessed as increase in QT interval at 600 mg/kg, po once daily for 7 days; type: toxicity, organism-based; design: dose 600 mg/kg, route oral; details: in vivo, 168 h
[12] = system: Mycobacterium tuberculosis; assay: Bactericidal activity against Mycobacterium tuberculosis in pulmonary tuberculosis patient assessed as reduction in sputum bacterial count at 600 […], po once daily measured after 1 day; type: functional; procedure, shortened: as §1
[13] = system: Mycobacterium tuberculosis; assay: Bactericidal activity against Mycobacterium tuberculosis in pulmonary tuberculosis patient assessed as reduction in sputum bacterial count at 600 mg/kg, po once daily measured after 2 days; type: functional; procedure, shortened: as §1
[14] = system: Mycobacterium tuberculosis; assay: Bactericidal activity against Mycobacterium tuberculosis in pulmonary tuberculosis patient assessed as reduction in sputum bacterial count at 600 mg/kg, po once daily measured after 3 days; type: functional; procedure, shortened: as §1
[15] = system: Mycobacterium tuberculosis; assay: Bactericidal activity against Mycobacterium tuberculosis in pulmonary tuberculosis patient assessed as reduction in sputum bacterial count at 600 mg/kg, po once daily measured after 4 days; type: functional; procedure, shortened: as §1
[16] = system: Mycobacterium tuberculosis; assay: Bactericidal activity against Mycobacterium tuberculosis in pulmonary tuberculosis patient assessed as reduction in sputum bacterial count at 600 mg/kg, po once daily measured after 6 days; type: functional; procedure, shortened: as §1
[17] = system: Mycobacterium tuberculosis; assay: Bactericidal activity against Mycobacterium tuberculosis in pulmonary tuberculosis patient assessed as reduction in sputum bacterial count at 600 mg/kg, po once daily measured after 7 days; type: functional; procedure, shortened: as §1
[18] = system: Mycobacterium tuberculosis; assay: Bactericidal activity against Mycobacterium tuberculosis in pulmonary tuberculosis patient assessed as reduction in sputum bacterial count at 600 mg/kg, po once daily measured on day 8 after starting standard TB therapy; type: functional; procedure, shortened: as §1

SMILES | Activity (Homo sapiens [1]) [%] | Time (Homo sapiens [2]) [ms] | log10CFU/ml [3] | log10CFU/ml [4] | log10CFU/ml [5] | log10CFU/ml [6] | log10CFU/ml [7] | log10CFU/ml [8] | log10CFU/ml [9] | log10CFU/ml [10] | Time (Homo sapiens [11]) [ms] | log10CFU/ml [12] | log10CFU/ml [13] | log10CFU/ml [14] | log10CFU/ml [15] | log10CFU/ml [16] | log10CFU/ml [17] | log10CFU/ml [18]
NNC(=O)c1ccncc1 [ISONIAZID] | 13.3 | 20.2 | -0.43 | -0.57 | -1.34 | -1.32 | -1.41 | -1.68 | -1.88 | -1.94 | – | – | – | – | – | – | – | –
CO[C@H]1/C=C/O[C@@]2(C)Oc3c(C)c(O)c4c(O)c(c(/C=N/N5CCN(C)CC5)c(O)c4c3C2=O)NC(=O)/C(C)=C\C=C\[C@H](C)[C@H](O)[C@@H](C)[C@@H](O)[C@@H](C)[C@H](OC(C)=O)[C@@H]1C [RIFAMPIN] | – | – | – | – | – | – | – | – | – | – | 13 | -0.28 | -0.88 | -0.89 | -1.17 | -1.55 | -1.7 | -1.82
